Source: ChEMBL document CHEMBL1123472, “Long-acting dihydropyridine calcium antagonists. 1. 2-Alkoxymethyl derivatives incorporating basic substituents” (J Med Chem, 1986)

Experiments:
Cavia porcellus = species: Cavia porcellus; assay: Negative inotropy measured as the concentration required to depress contraction in the isolated Langendorff-perfused guinea pig heart by 25%; type: functional
How it was run: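 Hearts from male guinea pigs were Langendorff-perfused with Krebs-Henseleit solution at 37 °C. Force and rate of contraction were measured with a force transducer attached to the apex.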

[1] = In vitro calcium antagonist activity was assessed against calcium induced constriction of potassium-depolarized rat aorta; type: functional, tissue-based
How it was run: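 Spirally cut rat aortic strips, one end fixed and the other on a force transducer, in modified Krebs-Henseleit with 45 mM K⁺ and no calcium. CaCl2 is added to a final 2 mM Ca²⁺ and the contraction tension is recorded. After draining, refilling and 45 min, the challenge is repeated with the compound in the saline. The concentration giving 50% reduction of the response is recorded.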

Canis familiaris [2] = assay: Percent decrease in coronary vascular resistance in dogs after intravenous dosage of 1500 ug/kg compound; type: functional, Canis lupus familiaris
How it was run: (§1)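 Given intravenously to instrumented, anesthetized dogs. Coronary blood flow was measured by hydrogen clearance. Coronary vascular resistance was derived as arterial blood pressure divided by coronary flow.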

Canis familiaris [3] = assay: Percent decrease in coronary vascular resistance in dogs after intravenous dosage of 450 ug/kg compound; type: functional, Canis lupus familiaris; how it was run: as §1
Canis familiaris [4] = assay: Percent decrease in coronary vascular resistance in dogs after intravenous dosage of 150 ug/kg compound
Rattus norvegicus = species: Rattus norvegicus; assay: In vitro calcium antagonist activity was assessed against calcium induced constriction of potassium -depolarized rat aorta by 50%
[5] = Compound was tested for the volume of distribution in dogs; type: functional, organism-based
[6] = Compound was tested for the plasma half life in dogs; type: functional

-Log IC50 [1] | SMILES | -Log IC25 (Cavia porcellus) | also measured
7.9 | CCO/C(O)=C1\C(COCCN2CCCC2)=NC(C)=C(C(=O)OC)C1c1ccccc1Cl (stereo not given) | 7.7 | –
7.9 | CCO/C(O)=C1\C(COCCN)=NC(C)=C(C(=O)OC)C1c1cccc(Cl)c1 (stereo not given) | 6.6 | –
8.5 | CCO/C(O)=C1\C(COCCN)=NC(C)=C(C(=O)OC)C1c1cccc(C(F)(F)F)c1Cl (stereo not given) | 7.3 | Decrease (Canis familiaris [2]): 81.7%; Decrease (Canis familiaris [3]): 75.7%; Decrease (Canis familiaris [4]): 52.6%
8.1 | CCO/C(O)=C1\C(COCCN(C)C)=NC(C)=C(C(=O)OC)C1c1ccccc1Cl (stereo not given) | 7.5 | Decrease (Canis familiaris [2]): 74.7%; Decrease (Canis familiaris [3]): 68.9%; Decrease (Canis familiaris [4]): 64.8%
8.2 | CCO/C(O)=C1\C(COCCN2CCN(C(C)C)CC2)=NC(C)=C(C(=O)OC)C1c1ccccc1Cl (stereo not given) | 8 | –
8.5 | CCO/C(O)=C1\C(COCCNC)=NC(C)=C(C(=O)OC)C1c1ccccc1Cl (stereo not given) | 7.5 | Decrease (Canis familiaris [2]): 78.6%; Decrease (Canis familiaris [3]): 73.8%; Decrease (Canis familiaris [4]): 46.2%
8.4 | CCO/C(O)=C1\C(COCCCN2CCN(C)CC2)=NC(C)=C(C(=O)OC)C1c1ccccc1Cl (stereo not given) | 8.2 | –
6.1 | CCO/C(O)=C1\C(COCCN(C)C)=NC(C)=C(C(=O)OC)C1c1ccncc1 (stereo not given) | 6 | –
7.8 | CCO/C(O)=C1\C(COCCN2CCOCC2)=NC(C)=C(C(=O)OC)C1c1ccccc1Cl (stereo not given) | 7.5 | –
6.4 | CCO/C(O)=C1\C(COCCN2CCC(N(C)C)CC2)=NC(C)=C(C(=O)OC)C1c1ccccc1Cl (stereo not given) | 7.1 | –
7.1 | CCO/C(O)=C1\C(COCCN(C)C)=NC(C)=C(C(=O)OC)C1c1cccc2ccccc12 (stereo not given) | 7.7 | –
7.9 | CCO/C(O)=C1\C(COCCN2CCN(c3ccc(F)cc3)CC2)=NC(C)=C(C(=O)OC)C1c1ccccc1Cl (stereo not given) | 7.3 | –
– | COC(=O)C1=C(C)NC(C)=C(C(=O)OC)C1c1ccccc1[N+](=O)[O-] [NIFEDIPINE] | 7.5 | IC50 (Rattus norvegicus): 3.98 nM
7.4 | CCO/C(O)=C1\C(COCCN(C)C)=NC(C)=C(C(=O)OC)C1c1ccccc1C(F)(F)F (stereo not given) | 7.6 | –
7.4 | CCO/C(O)=C1\C(COCCN(C)Cc2ccccc2)=NC(C)=C(C(=O)OC)C1c1ccccc1Cl (stereo not given) | 7.3 | –
6.8 | CCO/C(O)=C1\C(COCCN)=NC(C)=C(C(=O)OC)C1c1ccccc1 (stereo not given) | 6.2 | –
8 | CCO/C(O)=C1\C(COCCN(C)C)=NC(C)=C(C(=O)OC)C1c1cccc([N+](=O)[O-])c1 (stereo not given) | 7.1 | –
7.8 | CCO/C(O)=C1\C(COCCN)=NC(C)=C(C(=O)OC)C1c1ccccc1F (stereo not given) | 6.6 | –
7.2 | CCO/C(O)=C1\C(COCCNC)=NC(C)=C(C(=O)OC)C1c1ccccc1OC (stereo not given) | 7.1 | –
7.9 | CCO/C(O)=C1\C(COCCN)=NC(C)=C(C(=O)OC)C1c1cccc(Cl)c1Cl (stereo not given) | 6.6 | –
8 | CCO/C(O)=C1\C(COCCN2CCN(Cc3ccc(Cl)cc3)CC2)=NC(C)=C(C(=O)OC)C1c1ccccc1Cl (stereo not given) | 7.4 | –
6.9 | CCO/C(O)=C1\C(COCCN(C)C)=NC(C)=C(C(=O)OC)C1c1cccs1 (stereo not given) | 6.6 | –
6.8 | CCO/C(O)=C1\C(COCCN2CCNCC2)=NC(C)=C(C(=O)OC)C1c1ccccc1Cl (stereo not given) | 7.4 | –
8 | CCO/C(O)=C1\C(COCCN2CCN(C)CC2)=NC(C)=C(C(=O)OC)C1c1ccccc1Cl (stereo not given) | 7.9 | –
6 | CCO/C(O)=C1\C(COCCN)=NC(C)=C(C(=O)OC)C1c1ccc(Cl)cc1 (stereo not given) | 6 | –
– | COC(=O)C1=C(C)NC(C)=C(C(=O)OCCN(C)Cc2ccccc2)C1c1cccc([N+](=O)[O-])c1 (stereo not given) | – | Vd [5]: 3.5 L/kg; Plasma half life [6]: 17 h
7.2 | CCO/C(O)=C1\C(COCCNC)=NC(C)=C(C(=O)OC)C1c1ccccc1C (stereo not given) | 7.2 | –
6 | CCO/C(O)=C1\C(COCCN2CCN(CCN(CC)CC)CC2)=NC(C)=C(C(=O)OC)C1c1ccccc1Cl (stereo not given) | 7.1 | –
7.9 | CCO/C(O)=C1\C(COCCNC)=NC(C)=C(C(=O)OC)C1c1c(F)cccc1Cl (stereo not given) | 7.6 | –
8.6 | CCO/C(O)=C1\C(COCCCN(C)C)=NC(C)=C(C(=O)OC)C1c1ccccc1Cl (stereo not given) | 8.6 | –

SMILES | -Log IC50 [1] | -Log IC25 (Cavia porcellus) | also measured
CCOC(=O)C1=C(COCCN)NC(C)=C(C(=O)OC)C1c1ccccc1Cl (stereo in doubt; 17) [AMLODIPINE] | 8.1 | – | Decrease (Canis familiaris [2]): 76.9%; Decrease (Canis familiaris [3]): 69.5%; Decrease (Canis familiaris [4]): 35.4%
CCOC(=O)C1=C(COCCN)NC(C)=C(C(=O)OC)C1c1ccccc1Cl (stereo in doubt; 18) [AMLODIPINE] | 8.7 | – | –
CCOC(=O)C1=C(COCCN)NC(C)=C(C(=O)OC)C1c1ccccc1Cl (stereo in doubt; 19) [AMLODIPINE] | 5.8 | – | –
